M4 PAM = CHRM4 positive allosteric modulation; CHO-K1 hM4/Gqi5, Fluo-8 calcium fluorescence, ACh EC20; 0% = ACh EC20, 100% = maximal ACh; activation, % at 3 µM; 360,000 tested, 0.4% active;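 active = activation above its plate's cutoff, the mean activation of sample wells plus 3 SD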
M4 ag = agonists of human muscarinic M4 receptor (CHRM4). P08173. CHO-K1 hM4/Gqi5, Fluo-8 calcium fluorescence; vehicle 0%, full acetylcholine response 100%. activation, % at 3 µM. 360,000 tested, 0.14% active;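 active = activation above the run mean over all test wells plus 3 SD, cut at about 32% in these data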;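 note: peak over basal fluorescence ratio per well then scaled between controls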
CHRM5 PAM = CHRM5 positive allosteric modulation; P08912; CHO-K1 hM5, Fluo-8 calcium, ACh EC20 PAM; 0% = ACh EC20, 100% = ACh EC100; activation, % at 3 µM; 360,000 tested, 0.3% active;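 active = activation above the run cutoff, the mean activation of all test compounds plus 3 SD, cut at about 18% in these data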
Target sequence (P08912 whole entry, looked up): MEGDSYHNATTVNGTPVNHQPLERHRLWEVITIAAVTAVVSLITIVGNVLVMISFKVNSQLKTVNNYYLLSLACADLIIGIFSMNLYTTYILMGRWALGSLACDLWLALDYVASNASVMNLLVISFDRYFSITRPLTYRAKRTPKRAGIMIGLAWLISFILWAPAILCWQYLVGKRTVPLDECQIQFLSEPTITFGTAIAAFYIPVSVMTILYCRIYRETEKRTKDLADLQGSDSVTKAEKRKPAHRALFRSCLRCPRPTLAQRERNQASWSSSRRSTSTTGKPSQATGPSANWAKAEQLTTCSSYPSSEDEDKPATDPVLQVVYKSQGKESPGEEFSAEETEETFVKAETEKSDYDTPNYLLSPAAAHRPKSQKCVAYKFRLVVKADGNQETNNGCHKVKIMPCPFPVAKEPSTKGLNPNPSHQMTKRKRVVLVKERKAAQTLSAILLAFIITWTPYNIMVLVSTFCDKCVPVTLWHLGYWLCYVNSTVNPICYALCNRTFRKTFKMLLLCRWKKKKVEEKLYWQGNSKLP
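Test system: CHO-K1 hM5 cells / Doses: single-point, 3 µM nominal / Times: Post-acetylcholine fluorescence recording 140 s / Technique: Fluo-8 calcium fluorescence / Measure: Max/basal fluorescence ratio as % of EC20–EC100 ACh window / Benchmarks: low control EC20 acetylcholine (0%), high control EC100 acetylcholine (100%) / Replicates: one well per compound, no replicates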
M5 antag = antagonists of human muscarinic M5 receptor (CHRM5) | P08912 | CHO-hM5 cells, Fluo-8 calcium fluorescence, ACh EC80 | inhibition, % at 3 µM | 360,000 tested, 0.59% active | AID 624040;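 active = inhibition above a per-plate cutoff, the mean of that plate's test compounds plus 3 SD, cut at about 27% in these data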
CHRM4 antagonist = blocks acetylcholine activation of human M4 receptor; CHO-hM4 cells, ACh EC80, Fluo-8 calcium fluorescence; P08173; inhibition, % at 3 µM; 360,000 tested, 0.73% active;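 active = inhibition above its plate's cutoff, the mean inhibition of sample wells plus 3 SD, cut at about 27% in these data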
CHRM5 agonist = agonists of human muscarinic M5 receptor (CHRM5); P08912; CHO-K1 hM5 cells, Fluo-8 calcium fluorescence; 0% DMSO wells, 100% maximal acetylcholine response; activation, % at 3 µM; 360,000 tested, 0.19% active; AID 624037;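 active = activation above the run's mean over test compounds plus 3 SD, cut at about 23% in these data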;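 note: signal is peak over basal fluorescence ratio across the kinetic read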
Of the large screens only hits and unclear results are named; the others gave an inactive call. Compounds with a hit are over-represented: about 1.8% of the library has one in this group of screens.

CCOC(=O)C1CCNC(=O)C1=O (stereo unspecified)	none
CCOc1cc(/C=C2\SC(=S)N(Nc3ccccc3)C2=O)ccc1O	none
CS(=O)(=O)c1ccc(N2CCN(S(=O)(=O)c3cccs3)CC2)c([N+](=O)[O-])c1	none
COc1cccc(NC(=O)CN2C(=O)C(c3ccc(C)cc3)=NC23CCCCCC3)c1	none
CCc1c(C)sc(NC(=O)C2CC2c2ccccc2)c1C(N)=O (stereo unspecified)	CHRM4 antagonist 27
O=C(N/N=C/c1cccc2ccccc12)C(=O)N1CCCC1	CHRM5 PAM 18
CC(=O)n1cc([C@H]2C=C(C(N)=O)O[C@@H](OCc3ccc(CO)cc3)C2)c2ccccc21	M4 ag 34.2, CHRM5 agonist 28.9
Cc1ccc2c(CC(=O)NC3CCS(=O)(=O)C3)coc2c1C (stereo unspecified)	M4 PAM 18
O=C(NCCCCCCCN1CCCCCCC1)C(C1CCCCC1)C1CCCCC1	CHRM4 antagonist 75
CCOC(=O)c1ccc(N2CCN(c3ccccc3F)CC2)c(NC(=O)Nc2cccc(OC)c2)c1	M5 antag 45.4
CC(C)Cn1c(-c2ccccc2F)n[nH]c1=S	M5 antag 46.3
Cc1ccc(C)c(NCCCCC(=O)O)c1	none
O=C(c1ccc(N2CCCC2=O)cc1)N1CCN(c2ccccc2)CC1	CHRM5 PAM 45
CN(C)CCNc1nc(-c2ccccc2CO)c2sccc2n1	M5 antag 37.0
CN(C)CC/C=C1\c2ccc(F)cc2Sc2cc(F)c(Cl)cc21	M5 antag 99, CHRM4 antagonist 99
COc1ccccc1CNC(=O)C(=O)NCC1OCCCN1S(=O)(=O)c1cccs1 (stereo unspecified)	none
Fc1ccc2cc(-c3ccsc3)ncc2c1	none
Fc1ccc(-n2c(CN3CCCCC3)n[nH]c2=S)cc1	CHRM5 PAM 21
COCCN(C(=O)CCC(=O)Nc1cc(C)on1)C(C(=O)NC1CCCC1)c1ccccc1F (stereo unspecified)	CHRM5 PAM 28, CHRM4 antagonist 75
Cc1ccccc1C(=O)NC1CCN(Cc2nnnn2C(C)(C)C)CC1	none
c1ccc(COc2ncnc3c2ncn3CCCN2CCN(Cc3cccc4ccccc34)CC2)cc1	none
CCCCc1c(-c2cccc(OC)c2)ncn1CCc1ccccc1OC	M5 antag 33, CHRM4 antagonist 41
CCc1ccc(CN2CCC(Oc3ccc(C(=O)N4CCCC4)cc3)CC2)cc1	CHRM4 antagonist 36
S=C1N(c2ccccc2)C(c2ccc(Br)cc2)N2CCCN12 (stereo unspecified)	M5 antag 38.1, CHRM4 antagonist 78.7
CSc1sc(C(=O)NCC2CC2)c(-c2cccs2)c1C#N	M4 PAM 17
CCN1CCN(C2=CC3=CC(=C(C#N)C#N)CCC3CC2)CC1 (stereo unspecified)	M4 ag 270, M5 antag 59, CHRM4 antagonist 58, CHRM5 agonist 222
O=C(Nc1ccc(Cl)cc1)Nc1ccccc1CC[N+](=O)[O-]	M5 antag 29
C=CCNC(=O)Nc1ccc2nc(C)sc2c1	none
Cc1ccccc1-n1ccnc1SCC(=O)NC1CCCC1	none
COc1ccc(Nc2ncc(C(=O)N3CCN(Cc4ccccc4)CC3)c3ccccc23)cc1	CHRM4 antagonist 27.7
COc1ccc(CNC(=O)c2cccc(NC(=O)CC3SC(N4CCCCC4)=NC3=O)c2)cc1 (stereo unspecified)	none
CN(C)CCOC1(Cc2ccc(F)cc2)CCC(C(C)(C)C)CC1 (stereo unspecified)	CHRM5 PAM 18.6
O=C(Cn1cc(C(F)(F)F)ccc1=O)NC1CCCC1	none
CC(Sc1ccc(S(=O)(=O)N2CCOCC2)cc1[N+](=O)[O-])C(=O)O (stereo unspecified)	M4 PAM 23
COc1ccc(C(CNc2ccc(S(=O)(=O)N3CCCC3)cc2[N+](=O)[O-])N2CCCC2)cc1 (stereo unspecified)	M5 antag 32.2
Cc1noc(C)c1S(=O)(=O)Nc1ccc2c(c1)C(=O)N([C@H](C)CO)C[C@H](C)[C@@H](CN(C)S(=O)(=O)c1ccc(F)cc1)O2	none
CN(C(=O)CSc1nc2ccccc2c(=O)n1-c1ccc(F)cc1)C1CCS(=O)(=O)C1 (stereo unspecified)	none
CC(=O)c1c(C)nc2ccc([N+](=O)[O-])cc2c1-c1ccccc1	M4 PAM 14
COc1cccc(CN2CCC(C(=O)Nc3ccc(-c4cccc(C)c4)cc3)CC2)c1O	none
O=C(/C=C/[C@H]1O[C@@H](n2ccc(=O)[nH]c2=O)[C@H](O)[C@@H]1O)NCCN1CCCCC1	none
COc1ccc(OCC(O)CNC(=O)Nc2cccc3ccccc23)cc1 (stereo unspecified)	none
CCN1CCCC1CNC(=O)c1ccc(Sc2ccccc2Cl)c([N+](=O)[O-])c1 (stereo unspecified)	CHRM4 antagonist 97
COCCNCC(=O)N1c2ccccc2Sc2ccccc21	M5 antag 57, CHRM4 antagonist 31
CCOc1ccc(S(=O)(=O)NCCC(=O)NC2CCN(Cc3ccccc3)CC2)cc1	none
O=C(CCNS(=O)(=O)c1ccccc1)N1CCCCCC1	M4 PAM 28
COc1ccc(-n2c(SCC(=O)N(C)C3CCS(=O)(=O)C3)nc3ccc(O)cc3c2=O)cc1OC (stereo unspecified)	M5 antag 29.3
Cc1cc(C(=O)N/N=C/c2ccc(-c3ccc([N+](=O)[O-])cc3C)o2)n[nH]1	none
CC(=O)c1ccc(NS(=O)(=O)c2cccc(C(=O)Nc3ccccc3C(=O)O)c2)cc1	M4 PAM 14
COc1ccccc1CCN1CCCC(CN(C)CC(C)(C)CO)C1 (stereo unspecified)	CHRM4 antagonist 30
Cc1cn(C2CCCCC2)c(=O)n(-c2ccccc2)c1=O	none
O=C(CCn1c(=O)c2cccn2c2cccnc21)NCCCN1CCN(c2ccc(F)cc2)CC1	none
CCCNC(=O)C1(C)CCCN(Cc2ccc(C(=O)OCC)o2)C1 (stereo unspecified)	none
COc1cc(C=O)ccc1OCC(=O)N1CCCC1	CHRM5 PAM 20.1
N/C(=N\OC(=O)CSc1ccccc1)c1ccccn1	M4 PAM 21
CN(C)c1ccc(/C=C/C(=O)c2ccc(O)cc2)cc1	M4 ag 51.4, M5 antag 49.9, CHRM5 agonist 228.9
CCCCCCCCCCCCCCCC[n+]1ccc(/C=N/O)cc1	M5 antag 28
CC(=O)NC(c1cccc(F)c1)c1nc(-c2cccs2)cs1 (stereo unspecified)	none
